# The list is not random: actives were taken first. Their share in the collection is about 1.1%.
# SENP1 inh = human SENP1 catalytic domain inhibitors, primary screen, biochemical, FRET, uHTS; Sentrin-specific protease 1 (Homo sapiens), Q9P0U3; recombinant SENP1 catalytic domain, CyPet-SUMO1-YPet FRET cleavage; inhibition, % at 10 µM; 0.21% of 360,000 active; AID 624204, 2012;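 active = inhibition at least 30% at 10 µM, raw YFP signal under a set limit, fluorescence ratio 0.5 to 1.5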;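 also: 0% = enzyme with DMSO and 100% = no enzyme wells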
#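 Assay system: hSENP1 catalytic domain, recombinant. Amount: SENP1 enzyme, 20 pM final. Schedule: 50 min reaction, RT, dark. Technique: FRET, CFP and YFP emission. Control set: no-enzyme wells low, DMSO-plus-enzyme wells high control.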
# JMJD2C inh = inhibitors of GASC-1 histone demethylase, primary screen, biochemical, fluorescence, DELFIA europium; Lysine-specific demethylase 4C (Homo sapiens), Q9H3R0; GST-JMJD2C(1-420) H3K9me3 demethylation; inhibition, % at 2.35 µM; 0.069% of 330,000 active;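 active = more than half of a compound's replicate wells show inhibition beyond 50%, single wells judged on their own value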;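 also: signal counts dimethyl H3K9 product captured on neutravidin plate; 0% = median of DMSO wells and 100% = 0.3 times that DMSO median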
# Arr AP2 block = inhibitors of beta-arrestin/AP2 binding, primary screen, biochemical, GPCR trafficking, flow cytometry; beta-arrestin 1 C-terminal peptide binding to AP2 beta2-adaptin appendage (human); FITC-arrestin peptide / GST-AP2 beads; AP2 beta2 appendage carries R879A mutation; inhibition, % at 10 µM; 0.31% of 340,000 active; AID 504490, 2011;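 active = inhibition above a set limit, near 3 SD of compounds lacking own fluorescence, cut at about 54% in these data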;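 also: plate controls were DMSO wells for no effect and 5 µM unlabelled arrestin peptide for full effect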
#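 System: GST-AP2 R879A glutathione beads | Also added: FITC-arrestin peptide, 50 nM | Times: 12 min plus 1 h, RT | Signal: Bead flow cytometry, FITC channel | Buffer or medium: PBS with 0.05% Tween 20 and 0.1% BSA | Read-out basis: Percent drop in bead-associated FITC signal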
# FAS-TE inh = FAS thioesterase domain inhibitors, primary screen, biochemical, fluorescence intensity, uHTS; recombinant FAS-TE, OMFH fluorogenic substrate, fluorescence endpoint; AID 602261, 2012; inhibition, % at 15 µM; Fatty acid synthase (Homo sapiens), P49327; 0.67% of 360,000 active;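 active = compounds whose normalised, plate-corrected inhibition of enzyme fluorescence in the single-dose primary screen is 50% or more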;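 also: 0% = DMSO with enzyme and 100% = substrate without enzyme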
# SENP1 inh conf = human SENP1 catalytic domain inhibitors, confirmation, biochemical, FRET endpoint, single concentration. 34% of 520 active. shares compounds with SENP1 inh. recombinant SENP1, CyPet-SUMO1-YPet FRET cleavage. inhibition, % at 10 µM; in the data active = inhibition mostly above about 35%, no sharp cut-off; inactive = mostly below about 32%;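 also: 0% = enzyme with DMSO and 100% = no enzyme control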
# SENP1 kin conf = human SENP1 catalytic domain inhibitors, confirmation, biochemical, kinetic FRET, single concentration. shares compounds with SENP1 inh. recombinant SENP1, CyPet-SUMO1-YPet FRET kinetic cleavage. inhibition, % at 10 µM. 26% of 520 active. AID 651690, 2012; in the data active = inhibition mostly above about 32%, no sharp cut-off; inactive = mostly below about 29%;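 also: 0% = DMSO with enzyme and 100% = no enzyme substrate only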
# Starred values were filed as active, the others as inactive; nt = no result given.
SMILES,SENP1 inh,JMJD2C inh,Arr AP2 block,FAS-TE inh,SENP1 inh conf,SENP1 kin conf
CCN(CC(=O)Nc1ccc(OC)cc1)C(=O)c1cc(S(=O)(=O)N2CCOCC2)ccc1N1CCCC1,0,-4,32,-2,nt,nt
Cc1ccc(-c2nn(CC(=O)N(C)C)c(=O)c3ccccc23)cc1S(=O)(=O)N(C)C,-1,1,11,-8,nt,nt
Cc1nn(-c2ccccc2)c(N2CCCC2)c1/C=N/NC(=O)c1cc2ccccc2cc1O,-27,-1,4,-6,nt,nt
O=c1[nH]c2cc3ccccc3cc2nc1-c1nnnn1Cc1ccccc1,41*,nt,nt,-1,80*,50*
COc1ccc(NC(=O)CCCNC(=O)c2ccc(Cl)cc2)c(OC)c1,2,7,18,-4,nt,nt
Cc1c(C#N)c(O)[nH]c(=O)c1N=Nc1ccc(Br)cc1C(=O)O,38*,1,27,4,57*,34*
COc1cc(/C=C2\SC(=S)N(N3CCOCC3)C2=O)cc(OC)c1OC,4,1,12,-8,nt,nt
Cc1cc(C)n2c(NC3CCCC3)c(-c3cccnc3)nc2n1,32*,nt,nt,-10,20,10
Nc1c2c(nc3cccc(Cl)c13)N(c1ccccc1)CC2,55*,13,8,8,-12,-3
CCN(CC)C(=O)C1CCCN(Cc2sccc2C)C1 (stereo not given),2,35,34,-7,nt,nt
COc1ccc(C(=O)N[C@H](C(=O)Nc2sccc2C(N)=O)C(C)C)cc1,-3,-10,23,-3,nt,nt
CN(C)/N=C/c1ccc([N+](=O)[O-])cc1[N+](=O)[O-],2,13,17,6,nt,nt
CC1CCc2c(sc3ncnc(SCC(=O)N(C)C4CCS(=O)(=O)C4)c23)C1 (stereo not given),32*,0,1,4,1,19
Clc1ccc(-c2ccc(C=Nc3ccc(N4CCOCC4)cc3)o2)c(Cl)c1,32*,-4,0,6,-2,3
CCCCN1CC(COCc2ccccc2)Oc2cccc(Oc3ccc(OC)cc3)c2S1(=O)=O (stereo not given),0,nt,23,25,nt,nt
O=C1CC[C@@H]2C[C@@]3(C[C@@H]4CCN1[C@H]24)Nc1cc([N+](=O)[O-])ccc1NC3=NCc1ccccc1,55*,nt,-8,-4,42*,26
COc1ccc2nc(N3C(=O)CNC3=S)sc2c1,-2,7,-15,-7,nt,nt
COc1cc(/C=C2\SC(=S)N(N3CCOCC3)C2=O)ccc1O,53*,-12,-1,-6,15,11
O=c1[nH]c2cc3ccccc3cc2nc1-c1nnnn1C1CCCC1,70*,nt,nt,0,125*,78*
Cc1cccc(CN2C(=O)N/C(=C/c3cc(C)n(-c4ccccn4)c3C)C2=O)c1,-35,2,12,2,nt,nt
O=[N+]([O-])c1cc2c(cc1/C=N/Nc1nc(N3CCCC3)nc(N3CCCC3)n1)OCO2,1,-4,-1,21,nt,nt
CCN(CC)S(=O)(=O)c1cc([N+](=O)[O-])ccc1N=Nc1c(O)[nH]c2ccccc12,46*,-32,5,-7,4,3
Clc1ccccc1N=Nc1ccccn1,58*,nt,-3,-10,11,13
Cc1c(-n2cc(C(=O)c3cc(Cl)ccc3O)cc(C#N)c2=O)c(=O)n(-c2ccccc2)n1C,61*,-4,22,-10,53*,40*
O=C(Nc1ccc2c(c1)OCO2)C(=O)c1c[nH]c2ccccc12,31*,0,-5,-4,37,32*
SMILES,SENP1 inh,JMJD2C inh,Arr AP2 block,FAS-TE inh,SENP1 inh conf,SENP1 kin conf
O=C1NC(=S)N/C1=C/c1cccc([N+](=O)[O-])c1O,40*,-1,12,-5,28,15
Cc1ccc2cc3c(N)c(C(=O)N4CCOCC4)sc3nc2c1,47*,16,0,0,40*,28
CN1C(=O)/C(=C/c2ccc(OC(=O)c3ccco3)cc2)SC1=S,46*,4,-5,0,23,12
Cc1nn(-c2ccccc2)c(Cl)c1/C=N/Nc1nc2ccccc2n1C,33*,-10,-21,9,6,2
O=C(NC(=S)Nc1ccccc1O)c1cncc(Br)c1,30*,1,34,-8,6,4
O=C(C1CCN(S(=O)(=O)c2cccnc2)CC1)N1CCN(c2ccccc2Cl)CC1,1,0,-10,-2,nt,nt
Cn1ncc(N=Cc2ccccc2O)c1C(=O)Nc1ccccc1,37*,8,-9,7,18,28
CC1C(=O)N(Cc2ccc(F)cc2)c2ccccc2N1C(=O)c1c(F)cccc1F (stereo not given),0,-32,-11,17,nt,nt
Cc1nc2ccccc2c2c(N)c3ccccc3n12,8,6,-4,-4,nt,nt
O=C(Nc1ccc2c(c1)OCCO2)C(=O)c1c[nH]c2ccccc12,3,4,11,4,nt,nt
O=C1C=Cc2ccccc2/C1=C/c1[nH]c(=O)[nH]c1O,60*,-2,-5,-4,104*,76*
COC(OC)c1ccc(C#N)c(SCc2ccccc2)n1,1,nt,31,28,nt,nt
CC(C)CNC(=O)c1ccc(C2SCC(=O)N2Cc2ccccc2)cc1 (stereo not given),46*,-16,22,5,35*,29
O=C(NCC1CCCO1)c1sc(=S)n2c1[nH]c(=O)c1ccc(C(=O)N3CCCCC3)cc12 (stereo not given),31*,-2,25,5,42*,19
CCN(C(=O)c1cc2c(=O)n3cccc(C)c3nc2n1CCCOC)C1CCCCC1,-62,2,28,15,nt,nt
COc1ccc(NC(=O)CCC(=O)c2ccc(C(C)C)cc2)cc1,-1,3,10,4,nt,nt
CCOc1ccc(NC(=O)c2ccc(Br)o2)c([N+](=O)[O-])c1,32*,-9,22,-15,-3,-10
